Results: ChEMBL document CHEMBL1121836, “Effect of structural change on acute toxicity and antiinflammatory activity in a series of imidazothiazoles and thiazolobenzimidazoles” (J Med Chem, 1981)
“And” between values parts separate entries of the source, which are not always exact repeats. Identical values can stand only once.

How the values were obtained:
[1] = Compound was evaluated for the toxicity in mice; assay type: organism-based; conditions: mouse, in vivo
[2] = system: Mus musculus; experiment: Compound was evaluated for the percent reduction of carrageenan induced edema in mice at dose of 30 mg/kg; assay type: functional
[3] = system: Mus musculus; experiment: Compound was evaluated for the percent reduction of carrageenan induced edema in mice at dose of 50 mg/kg; assay type: functional
[4] = system: Mus musculus; experiment: Compound was evaluated for the percent reduction of carrageenan induced edema in mice at dose of 40 mg/kg; assay type: functional
[5] = system: Mus musculus; experiment: Compound was evaluated for the percent reduction of carrageenan induced edema in mice at dose of 150 mg/kg; assay type: functional
[6] = system: Mus musculus; experiment: Compound was evaluated for the percent reduction of carrageenan induced edema in mice at dose of 75 mg/kg; assay type: functional
[7] = system: Mus musculus; experiment: Compound was evaluated for the percent reduction of carrageenan induced edema in mice at dose of 200 mg/kg; assay type: functional
[8] = system: Mus musculus; experiment: Compound was evaluated for the percent reduction of carrageenan induced edema in mice at dose of 25 mg/kg; assay type: functional
[9] = system: Mus musculus; experiment: Compound was evaluated for the percent reduction of carrageenan induced edema in mice at dose of 3 mg/kg; assay type: functional
[10] = system: Rattus norvegicus; experiment: Compound was evaluated in the developed adjuvant arthritis assay at a dose of 10 mg/kg for the percent reduction of carrageenan induced edema (LHF) on 21st day; assay type: functional
Outline: (§1)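 Rats received 0.1 mL heat-killed Mycobacterium tuberculosis suspension (3.5 mg/mL) into the left hind footpad on day 1. On day 20, animals with developed arthritis (all four paws swollen, tail and ears involved) were used. Oral gavage in 0.25% methylcellulose (0.005 mL/g) on days 20 and 22. Hind paw volumes were recorded daily on days 20–23. Mean group volume is expressed as percent change from day 20.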

[11] = system: Rattus norvegicus; experiment: Compound was evaluated in the developed adjuvant arthritis assay at a dose of 10 mg/kg for the percent reduction of carrageenan induced edema (LHF) on 22nd day; assay type: functional; outline: as §1
[12] = system: Mus musculus; experiment: Compound was evaluated for the percent reduction of carrageenan induced edema in mice at dose of 10 mg/kg; assay type: functional
[13] = system: Rattus norvegicus; experiment: Compound was evaluated in the developed adjuvant arthritis assay at a dose of 10 mg/kg for the percent reduction of carrageenan induced edema (LHF) on 23rd day; assay type: functional; outline: as §1
[14] = system: Rattus norvegicus; experiment: Compound was evaluated in the developed adjuvant arthritis assay at a dose of 300 mg/kg for the percent reduction of carrageenan induced edema (LHF) on 22nd day; assay type: functional; outline: as §1
[15] = organism: Mus musculus; experiment: Dose giving one-half of average maximal [40%] response in phenylquinone writhing assay; assay type: functional
[16] = system: Rattus norvegicus; experiment: Compound was evaluated in the developed adjuvant arthritis assay at a dose of 300 mg/kg for the percent reduction of carrageenan induced edema (LHF) on 23rd day; assay type: functional; outline: as §1
[17] = organism: Mus musculus; experiment: Neurotoxic dose that causes minimal recognizable neurotoxicity in 50% of animals tested; assay type: functional
Outline: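 Mice dosed orally or intraperitoneally; neurotoxicity scored on five end points, including a positional sense test in which a hind leg lowered over a table edge should be quickly lifted back to a normal position. NTD50 is the dose giving minimal recognizable neurotoxicity in 50% of animals tested.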

[18] = system: Rattus norvegicus; experiment: Compound was evaluated in the developed adjuvant arthritis assay at a dose of 100 mg/kg for the percent reduction of carrageenan induced edema (LHF) on 22nd day; assay type: functional; outline: as §1
[19] = organism: Mus musculus; experiment: Dose giving one-half of average maximal [40%] response in carrageenan assay; assay type: functional
[20] = system: Rattus norvegicus; experiment: Compound was evaluated in the developed adjuvant arthritis assay at a dose of 100 mg/kg for the percent reduction of carrageenan induced edema (LHF) on 21st day; assay type: functional; outline: as §1
[21] = system: Mus musculus; experiment: Percent analgesia in phenylquinone writhing assay at 10 mg/kg; assay type: functional
Outline: (§2)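 Groups of 10 male mice were dosed orally with compound dissolved or suspended in 0.25% methylcellulose (0.25 mL per mouse). After the designated interval they were challenged ip with 0.25 mL of 0.02% phenylquinone in aqueous ethanol (95:5). Read-out is the percentage of mice protected from writhing.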

[22] = system: Rattus norvegicus; experiment: Compound was evaluated in the developed adjuvant arthritis assay at a dose of 30 mg/kg for the percent reduction of carrageenan induced edema (LHF) on 22nd day; assay type: functional; outline: as §1
[23] = Lethal dose evaluated in NPP assay; assay type: toxicity, organism-based; conditions: mouse, in vivo
[24] = system: Rattus norvegicus; experiment: Compound was evaluated in the developed adjuvant arthritis assay at a dose of 100 mg/kg for the percent reduction of carrageenan induced edema (LHF) on 23rd day; assay type: functional; outline: as §1
[25] = system: Rattus norvegicus; experiment: Compound was evaluated in the developed adjuvant arthritis assay at a dose of 30 mg/kg for the percent reduction of carrageenan induced edema (LHF) on 21st day; assay type: functional; outline: as §1
[26] = system: Mus musculus; experiment: Percent analgesia in phenylquinone writhing assay at 100 mg/kg; assay type: functional; outline: as §2
[27] = system: Rattus norvegicus; experiment: Compound was evaluated in the developed adjuvant arthritis assay at a dose of 30 mg/kg for the percent reduction of carrageenan induced edema (LHF) on 23rd day; assay type: functional; outline: as §1
[28] = system: Mus musculus; experiment: Percent analgesia in phenylquinone writhing assay at 30 mg/kg; assay type: functional; outline: as §2
[29] = organism: Rattus norvegicus; experiment: Ulcerogenic dose that produced gastric lesions, ulcers and/or hemorrhage in 50% of the animals tested; assay type: functional, Stomach
Outline: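 Ten male Sprague–Dawley rats (ca. 160 g) were fasted 24 h with water available, then dosed po with compound or vehicle. At 4 h they were killed with CO2, and stomachs were opened along the greater curvature. A nonbiased observer scored ulcers, pitting or hemorrhagic spots. UD50 (lesions in 50% of animals) was determined by Litchfield–Wilcoxon.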

[30] = system: Rattus norvegicus; experiment: Compound was evaluated in the developed adjuvant arthritis assay at a dose of 300 mg/kg for the percent reduction of carrageenan induced edema (LHF) on 21st day; assay type: functional; outline: as §1
[31] = system: Mus musculus; experiment: Compound was evaluated for the percent reduction of carrageenan induced edema in mice at dose of 100 mg/kg; assay type: functional

Structure (SMILES): CC1=C(C(=O)Nc2c(Br)cccc2Br)SC2=NCCN21
- LD50 [1]: 40 mg/kg
- Reduction [2]: 0%

Structure (SMILES): CCOC(=O)C1=C(C)N2CCN=C2S1
- LD50 [1]: 180 mg/kg
- Reduction [3]: 2%

Structure (SMILES): Cc1cc(C)c(NC(=O)C2=C(c3ccccc3)N3CCN=C3S2)c(C)c1
- LD50 [1]: 80 mg/kg
- Reduction [3]: 23%

Structure (SMILES): CC1(C)CN2C(c3ccccc3)=CSC2=N1
- LD50 [1]: 60 mg/kg
- Reduction [4]: 0%

Structure (SMILES): CCOC(=O)Cc1ccc(C2=CSC3=NCCN23)cc1
- Reduction [5]: 0%
- LD50 [1]: 180 mg/kg

Structure (SMILES): CC1=C(C(=O)Nc2ccccc2F)SC2=NCCN21
- LD50 [1]: 100 mg/kg
- Reduction [6]: 15%

Structure (SMILES): CS(=O)(=O)CC1=CSC2=NCCN12
- Reduction [7]: 11%

Structure (SMILES): CC1=C(C(=O)Nc2c(Cl)cccc2Cl)SC2=NCCN21
- LD50 [1]: 60 mg/kg

Structure (SMILES): OC1(C(F)(F)F)CSC2=NC3CCCCC3N21 (configuration not stated)
- Reduction [7]: 18%

Structure (SMILES): CC1(C)SC2=NC3CCCCC3N2C1(O)c1ccccc1 (configuration not stated)
- Reduction ([7]; 200 mg/kg): 15% and 30%

Structure (SMILES): c1ccc(C2=C(c3ccccc3)N3CCN=C3S2)cc1
- LD50 [1]: 40 mg/kg
- Reduction [8]: 14%

Structure (SMILES): CC1=C(C(=O)Nc2cccc(C(F)(F)F)c2)SC2=NCCN21
- Reduction [7]: 36%
- LD50 [1]: 240 mg/kg

Structure (SMILES): CC1(O)CSC2=NC3CCCCC3N21 (configuration not stated)
- Reduction [9]: 10%
- Reduction [10]: 3%
- Reduction [11]: 2%
- Reduction [12]: 15%
- Reduction [13]: 11%
- Reduction [3]: 45%
- Reduction [8]: 7%
- Reduction [2]: 7%

Structure (SMILES): CS(=O)(=O)C1=C(c2ccccc2)N2CCN=C2S1
- Reduction [9]: 15%
- Reduction [14]: 19%
- ED50 [15]: 30 mg/kg
- Reduction [16]: 17%
- NTD50 [17]: 690 mg/kg
- Reduction [18]: 26%
- ED50 [19]: 30 mg/kg
- Reduction [20]: 11%
- Analgesia [21]: 10%
- Reduction [22]: 15%
- Reduction [7]: 43%
- LD50 [23]: > 1000 mg/kg
- Reduction [12]: 33%
- Reduction [24]: 16%
- Reduction [25]: 10%
- LD50 [1]: > 300 mg/kg
- Analgesia [26]: 90%
- Reduction [27]: 7%
- Analgesia [28]: 60%
- UD50 [29]: >100 mg/kg
- Reduction [30]: 10%
- Reduction [31]: 30%
- Reduction [2]: 26%

Structure (SMILES): CC1(C)CN2C(CS(=O)(=O)c3ccccc3)=CSC2=N1
- Reduction [7]: 5%
